ChEMBL document CHEMBL1149157, “Synthesis and structure-activity relationship of novel antitumoral platinum xanthate complexes” (J Med Chem, 2004)

How the values were obtained:
Type in all cases: functional, cell-based, Homo sapiens
MCF7 [1] = assay: Cytotoxic activity was determined in vitro in MCF-7 cell line culture at pH 6.8
In short: (§1)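 Cells at 2×10^6/plate were moved the next day into pH 6.8 medium (1.3 g NaHCO3/L; serum given 1 N HCl; 30 min 5% CO2). Treated 2 h at 37°C, quadruplicate, 50–0.8 µg/mL in 1:2 steps (acetone ≤5%), then grown in drug-free pH 7.4 medium to control confluence. Crystal violet stain eluted with ethanol/1% acetic acid before A550. IC50 from curves, mean of four assays ± SD.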

MCF7 [2] = assay: Cytotoxic activity was determined in vitro in MCF-7 cell line culture at pH 7.4
In short: (§2)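 Using pH 7.4 medium (2.2 g NaHCO3/L) on cells plated a day earlier at 2×10^6/plate, with equilibration in 5% CO2. Compounds were applied for 2 h at 37°C in quadruplicate at 50–0.8 µg/mL (1:2; acetone ≤5%), followed by drug-free pH 7.4 medium until controls were confluent. Fixed and stained with crystal violet, dye eluted with ethanol/1% acetic acid, read at 550 nm. IC50 from curves, mean of four ± SD.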

SK-OV-3 [3] = assay: Cytotoxic activity was determined in vitro in SK-OV-3 cell line culture at pH 7.4
In short: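 With 1×10^6 cells/plate seeded, medium was changed the next day to pH 7.4 (2.2 g NaHCO3/L) under 5% CO2. Cells were exposed 2 h at 37°C in quadruplicate to a 1:2 series of 50–0.8 µg/mL (acetone ≤5%), then given drug-free pH 7.4 medium until controls were confluent. Crystal violet read at 550 nm after formaldehyde fixation. IC50 from curves; mean of four assays ± SD.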

SK-MEL-25 [4] = assay: Cytotoxic activity was determined in vitro in SK-MEL-25 cell line culture at pH 7.4
In short: (§3)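 Plated at 2×10^6 cells/plate. After one day, medium was replaced with pH 7.4 medium (2.2 g NaHCO3/L) and equilibrated under 5% CO2. Cells got 2 h at 37°C, in quadruplicate, of a 1:2 series 50–0.8 µg/mL (acetone ≤5%), then drug-free pH 7.4 medium for 24–96 h until controls were confluent. Fixed with 3% formaldehyde, stained with 1% crystal violet, A550. IC50 from dose–response curves; mean of four assays ± SD.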

Calu-6 [5] = assay: Cytotoxic activity was determined in vitro in Calu-6 cell line culture at pH 6.8
In short: (§4)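 Seeded at 2×10^6 cells/plate. Next day, switched to pH 6.8 medium (1.3 g NaHCO3/L, serum acidified with 1 N HCl) and equilibrated in 5% CO2. Exposed for 2 h at 37°C in quadruplicate to 50–0.8 µg/mL (1:2 series; acetone ≤5%), then given drug-free pH 7.4 medium until controls were confluent. Read by formaldehyde fixation and crystal violet at 550 nm. IC50 from dose–response curves, mean of four assays ± SD.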

Calu-6 [6] = assay: Cytotoxic activity was determined in vitro in Calu-6 cell line culture at pH 7.4; in short: as §3
LXF-289 cell line [7] = assay: Cytotoxic activity was determined in vitro in LXF-289 cell line culture at pH 6.8; in short: as §4
SK-OV-3 [8] = assay: Cytotoxic activity was determined in vitro in SK-OV-3 cell line culture at pH 6.8
In short: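 SK-OV-3 seeded at 1×10^6 cells/plate. Next day, placed in pH 6.8 medium (1.3 g NaHCO3/L, HCl-treated serum, 5% CO2). Given 2 h at 37°C, in quadruplicate, of 50–0.8 µg/mL (1:2; acetone ≤5%), then drug-free pH 7.4 medium until controls were confluent. Formaldehyde-fixed and crystal violet-stained, A550. IC50 from dose–response curves, mean of four assays ± SD.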

KB [9] = assay: Cytotoxic activity was determined in vitro in KB cell line culture at pH 6.8; in short: as §1
LXF-289 cell line [10] = assay: Cytotoxic activity was determined in vitro in LXF-289 cell line culture at pH 7.4; in short: as §3
SK-MEL-25 [11] = assay: Cytotoxic activity was determined in vitro in SK-MEL-25 cell line culture at pH 6.8; in short: as §4
KB [12] = assay: Cytotoxic activity was determined in vitro in KB cell line culture at pH 7.4; in short: as §2

Substance	IC50 (MCF7 [1])	IC50 (MCF7 [2])	IC50 (SK-OV-3 [3])	IC50 (SK-MEL-25 [4])	IC50 (Calu-6 [5])	IC50 (Calu-6 [6])	IC50 (LXF-289 cell line [7])	IC50 (SK-OV-3 [8])	IC50 (KB [9])	IC50 (LXF-289 cell line [10])	IC50 (SK-MEL-25 [11])	IC50 (KB [12])
2,6-dibutoxy-1,3,5,7-tetrathia-4-platinaspiro[3.3]heptane	7 µM	25 µM	90 µM	22 µM	7 µM	19 µM	24 µM	33 µM	16 µM	39 µM	10 µM	32 µM
2,6-dimethoxy-1,3,5,7-tetrathia-4-platinaspiro[3.3]heptane	7 µM	19 µM	47 µM	80 µM	11 µM	21 µM	39 µM	26 µM	20 µM	102 µM	14 µM	49 µM
2,6-bis(propan-2-yloxy)-1,3,5,7-tetrathia-4-platinaspiro[3.3]heptane	3 µM	7 µM	33 µM	12 µM	6 µM	10 µM	10 µM	14 µM	6 µM	30 µM	6 µM	10 µM
CISPLATIN	108 µM	160 µM	90 µM	90 µM	16 µM	25 µM	113 µM	64 µM	55 µM	83 µM	78 µM	52 µM
2,6-bis(cyclohexyloxy)-1,3,5,7-tetrathia-4-platinaspiro[3.3]heptane	5 µM	9 µM	12 µM	8 µM	3 µM	8 µM	6 µM	9 µM	6 µM	12 µM	3 µM	9 µM
2,6-bis(hexyloxy)-1,3,5,7-tetrathia-4-platinaspiro[3.3]heptane	44 µM	47 µM	130 µM	70 µM	23 µM	37 µM	> 91 µM	102 µM	64 µM	> 91 µM	37 µM	> 91 µM
2,6-dipropoxy-1,3,5,7-tetrathia-4-platinaspiro[3.3]heptane	4 µM	9 µM	50 µM	21 µM	7 µM	21 µM	37 µM	45 µM	12 µM	49 µM	10 µM	38 µM
2,6-diethoxy-1,3,5,7-tetrathia-4-platinaspiro[3.3]heptane	12 µM	47 µM	98 µM	56 µM	21 µM	24 µM	45 µM	86 µM	18 µM	91 µM	21 µM	58 µM
2,6-bis(cyclopropylmethoxy)-1,3,5,7-tetrathia-4-platinaspiro[3.3]heptane	95 µM	90 µM	67 µM	85 µM	17 µM	33 µM	> 102 µM	95 µM	33 µM	> 102 µM	64 µM	72 µM
2,6-dicyclobutoxy-1,3,5,7-tetrathia-4-platinaspiro[3.3]heptane	11 µM	21 µM	19 µM	12 µM	3 µM	7 µM	37 µM	17 µM	6 µM	44 µM	7 µM	20 µM
2,6-bis(2,2-dimethyl-3-phenylpropoxy)-1,3,5,7-tetrathia-4-platinaspiro[3.3]heptane	> 50 µM	> 50 µM	> 50 µM	> 50 µM	10 µM	17 µM	> 50 µM	> 50 µM	> 50 µM	> 50 µM	> 50 µM	> 50 µM
2,6-bis(pentyloxy)-1,3,5,7-tetrathia-4-platinaspiro[3.3]heptane	10 µM	34 µM	66 µM	32 µM	9 µM	15 µM	38 µM	31 µM	16 µM	62 µM	19 µM	25 µM
2,6-bis(2-methylpropoxy)-1,3,5,7-tetrathia-4-platinaspiro[3.3]heptane	27 µM	23 µM	61 µM	21 µM	9 µM	10 µM	19 µM	32 µM	30 µM	37 µM	15 µM	47 µM
2,6-bis({tricyclo[5.2.2.0^{2,6}]undecan-8-yloxy})-1,3,5,7-tetrathia-4-platinaspiro[3.3]heptane	32 µM	> 38 µM	> 38 µM	> 38 µM	8 µM	18 µM	> 38 µM	> 38 µM	> 77 µM	> 38 µM	> 38 µM	> 77 µM
2,6-bis(nonyloxy)-1,3,5,7-tetrathia-4-platinaspiro[3.3]heptane	24 µM	30 µM	> 76 µM	> 76 µM	> 76 µM	> 76 µM	38 µM	> 76 µM	> 76 µM	53 µM	> 76 µM	> 76 µM
2,6-bis(2-methylbutoxy)-1,3,5,7-tetrathia-4-platinaspiro[3.3]heptane	19 µM	27 µM	35 µM	32 µM	9 µM	19 µM	19 µM	23 µM	31 µM	44 µM	17 µM	39 µM
2,6-bis[(3,3-dimethylbutan-2-yl)oxy]-1,3,5,7-tetrathia-4-platinaspiro[3.3]heptane	7 µM	9 µM	34 µM	11 µM	9 µM	9 µM	15 µM	18 µM	5 µM	18 µM	10 µM	7 µM
2,6-bis(2,2-dimethylpropoxy)-1,3,5,7-tetrathia-4-platinaspiro[3.3]heptane	62 µM	> 86 µM	> 86 µM	83 µM	25 µM	27 µM	59 µM	> 86 µM	> 96 µM	75 µM	72 µM	> 96 µM
2,6-bis(octyloxy)-1,3,5,7-tetrathia-4-platinaspiro[3.3]heptane	31 µM	31 µM	> 83 µM	> 83 µM	23 µM	56 µM	30 µM	> 83 µM	> 83 µM	83 µM	56 µM	> 83 µM
